Test results from ChEMBL document CHEMBL1938355, “Antimycobacterial activities of 5-alkyl (or halo)-3'-substituted pyrimidine nucleoside analogs” (Bioorg Med Chem Lett, 2012).
Converted amounts (≈) assume the structure as drawn. The source made the active and inactive calls. The rule behind the calls is not given here.

How the values were obtained:
[1] = test system: Mycobacterium tuberculosis; assay: Antimycobacterial activity against Mycobacterium bovis BCG assessed as growth inhibition at 100 ug/ml by microplate alamar blue assay; format: functional; details: variant bovis BCG, read-out: GI
In short: (§1)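 Strains obtained from ATCC. Tested by microplate alamar blue assay. Compounds made up as 10 mg/mL DMSO stocks, then serially diluted in 7H9GC medium. Final test concentrations were 100, 50, 25, 10, 5, 1 and 0.5, each in triplicate. Experiments were run twice, and mean percent growth inhibition is reported.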

[2] = test system: Mycobacterium tuberculosis; assay: Antimycobacterial activity against Mycobacterium bovis BCG assessed as growth inhibition at 0.5 to 100 ug/ml by microplate alamar blue assay; format: functional, organism-based; details: variant bovis BCG; in short: as §1
[3] = test system: Mycobacterium tuberculosis; assay: Antimycobacterial activity against Mycobacterium bovis BCG assessed as growth inhibition at 0.5 ug/ml by microplate alamar blue assay; format: functional; details: variant bovis BCG, read-out: GI; in short: as §1
[4] = test system: Mycobacterium tuberculosis; assay: Antimycobacterial activity against Mycobacterium bovis BCG by microplate alamar blue assay; format: functional; details: variant bovis BCG
[5] = test system: Mycobacterium tuberculosis; assay: Antimycobacterial activity against Mycobacterium bovis BCG assessed as growth inhibition at 50 ug/ml by microplate alamar blue assay; format: functional; details: variant bovis BCG, read-out: GI; in short: as §1
[6] = test system: Mycobacterium tuberculosis; assay: Antimycobacterial activity against Mycobacterium bovis BCG assessed as growth inhibition at 10 ug/ml by microplate alamar blue assay; format: functional; details: variant bovis BCG, read-out: GI; in short: as §1
[7] = test system: Mycobacterium tuberculosis; assay: Antimycobacterial activity against Mycobacterium bovis BCG assessed as growth inhibition at 1 ug/ml by microplate alamar blue assay; format: functional; details: variant bovis BCG, read-out: GI; in short: as §1

| SMILES | inhibition of growth at 100 µg/mL [1] [%] | growth inhibition (GI) [2] | other results |
| --- | --- | --- | --- |
| [N-]=[N+]=N[C@H]1C[C@H](n2cc(Cl)c(=O)[nH]c2=O)O[C@@H]1CO | 50 | – | – |
| CCc1cn([C@H]2C[C@H](F)[C@@H](CO)O2)c(=O)[nH]c1=O | 40 | – | – |
| [N-]=[N+]=N[C@H]1C[C@H](n2cc(Br)c(=O)[nH]c2=O)O[C@@H]1CO | 50 | – | – |
| CCc1cn([C@H]2C[C@H](I)[C@@H](CO)O2)c(=O)[nH]c1=O | – | inactive | – |
| [N-]=[N+]=N[C@H]1C[C@H](n2cc(F)c(=O)[nH]c2=O)O[C@@H]1CO | – | inactive | – |
| O=c1[nH]c(=O)n([C@H]2C[C@H](F)[C@@H](CO)O2)cc1C(F)(F)F | – | inactive | – |
| CO[C@H]1/C=C/O[C@@]2(C)Oc3c(C)c(O)c4c(O)c(c(/C=N/N5CCN(C)CC5)c(O)c4c3C2=O)NC(=O)/C(C)=C\C=C\[C@H](C)[C@H](O)[C@@H](C)[C@@H](O)[C@@H](C)[C@H](OC(C)=O)[C@@H]1C [RIFAMPIN] | – | – | inhibition of growth at 0.5 µg/mL [3]: 100% |
| CCc1cn([C@H]2C[C@@H](O)[C@@H](CO)O2)c(=O)[nH]c1=O | – | inactive | – |
| Cc1cn([C@H]2C[C@H](N)[C@@H](CO)O2)c(=O)[nH]c1=O [3-AMINO- 3-DEOXYTHYMIDINE] | 50 | – | – |
| CCc1cn([C@H]2CC[C@@H](CO)O2)c(=O)[nH]c1=O | – | inactive | – |
| N[C@@H]1CONC1=O [CYCLOSERINE] | 100 | – | MIC50 [4]: 1 µg/mL (≈ 9.79 µM); inhibition of growth at 50 µg/mL [5]: 100%; inhibition of growth at 10 µg/mL [6]: 100%; inhibition of growth at 1 µg/mL [7]: 50% |
| CCc1cn([C@H]2C[C@H](N=[N+]=[N-])[C@@H](CO)O2)c(=O)[nH]c1=O | 95 | – | MIC50 [4]: 1 µg/mL (≈ 3.56 µM); inhibition of growth at 50 µg/mL [5]: 95%; inhibition of growth at 10 µg/mL [6]: 85%; inhibition of growth at 1 µg/mL [7]: 50% |
